Assay outcomes from PubChem.
Many of the other results were omitted from the sample, so hits are more common in it than they were.
UPR CHOP act: activators of apoptotic arm of unfolded protein response (CHOP); AID 449763; CHO-CHOP luciferase reporter, UPR activation, luminescence; percent of tunicamycin response over DMSO baseline; activation, % at 10 µM; 0.34% of 330,000 active;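 active means at 10 µM dose, activation of 40% or more, normalized to positive control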;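 further: 100% = tunicamycin at 10 µg/mL and 0% = DMSO alone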
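Dosing – one dose, 10 µM in 0.5% DMSO · System – CHO-CHOP cells, stable luciferase reporter of PERK-eIF2a-CHOP signalling · Input – 500 cells/well · Control set – tunicamycin 10 µg/mL final as positive, DMSO-only wells as negative · Timing – 6 h compound treatment, 37 °C · Measure – % activation vs tunicamycin · Technique – luminescence read with Steady-Glo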
XBP1 UPR activ: activators of adaptive arm of unfolded protein response (XBP1); CHO-XBP1 luciferase reporter, IRE1-XBP1 UPR activation, luminescence; percent of tunicamycin response, DMSO as zero; activation, % at 20 µM; 0.33% of 330,000 active; AID 463104;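 active means versus positive control, 20 µM dose yields 30% or more activation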;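 further: 100% = tunicamycin at 10 µg/mL and 0% = DMSO only wells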
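incubation = overnight seeding at 37 °C, 6 h compound treatment at 37 °C | assay system = CHO-XBP1 cells stably carrying IRE1-XBP1-driven luciferase reporter | input = 1000 cells per well | detection = luciferase luminescence | dosing = single point, 20 µM final compound, 1% DMSO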
CHOP inh: CHOP inhibition in unfolded protein response; CHO-K1 CHOP-promoter luciferase, tunicamycin-induced, 15-18 h; inhibition, % at 10 µM; AID 2732; 3.8% of 220,000 active;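 active means compounds that reduced the stress-induced luciferase reporter signal by more than about 70% of percent inhibition, limit read from the data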;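 further: 0% = tunicamycin plus vehicle and 100% = wells without tunicamycin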
A1 inh: inhibitors of the anti-apoptotic protein A1, read as caspase activation | MEF A1-2A-BIM cells, Caspase-Glo 3/7 luminescence, 3 h; percent of clofoctol response, vehicle zero | caspase activation, % (concentration not given with the values) | 0.066% of 330,000 active;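 active means over half of replicate activation scores above 10%, or exactly half above 10 with the replicate mean above 10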
CHOP inh conf: confirmation of CHOP induction inhibitors. shares compounds with CHOP inh. CHO-CHOP promoter luciferase reporter, tunicamycin-induced, luminescence. 45% of 2,100 active. AID 504437. inhibition, % at 10 µM;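 active means mean of three repeat readings of reporter signal inhibition above a set limit, cut at about 70% in these data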;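 further: 0% = tunicamycin plus vehicle and 100% = wells lacking tunicamycin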
* hit, by the source's call; ? = inconclusive; nt = no result given.

SMILES | UPR CHOP act | XBP1 UPR activ | CHOP inh | A1 inh | CHOP inh conf
COc1ccc(NC(=O)c2oc3ccccc3c2NC(=O)C2CC2)cc1 | 1 | 2 | 23 | ? | nt
Cc1ccc2nc(-c3ccc(NC(=O)CSc4ccccc4)cc3)[nH]c2c1 | 2 | 3 | 103* | -4 | -26
Cc1ccccc1C(=O)Nc1ccc(C(=O)NNC(=O)CCCOc2ccc(Cl)cc2Cl)cc1 | 0 | -4 | 113* | 0 | 6
c1cc2c(cc1CNc1ccc(N3CCOCC3)cc1)OCO2 | 6 | -2 | nt | -7 | nt
COc1cc(Cl)c(C)cc1NC(=O)CCN1C(=O)NC(C)(C)C1=O | 2 | 5 | nt | nt | nt
Cc1ccnc(N2C(=O)c3cccc4c([N+](=O)[O-])ccc(c34)C2=O)c1 | 2 | -10 | 106* | 0 | -53
COCCn1c(=O)[nH]c2cc(C(=O)OC)ccc2c1=O | 0 | -2 | -17 | 0 | nt
O=C(Nc1ccc(-c2n[nH]c(=S)o2)cc1)c1ccccc1Br | 1 | -3 | nt | -6 | nt
O=c1cc(-c2ccccc2)nc(N2CCN(Cc3ccc4c(c3)OCO4)CC2)[nH]1 | 0 | -2 | 71* | 0 | nt
CCOc1ccccc1NC(=O)COc1cccnc1[N+](=O)[O-] | 0 | 1 | nt | -1 | nt
CN(C)S(=O)(=O)c1ccc(N2CCCC2)c(C(=O)NNC(=O)c2ccccc2)c1 | 1 | -2 | nt | -1 | nt
CC(CC(=O)c1cccs1)CC(=O)c1cccs1 | 3 | 4 | 16 | 0 | nt
CCOC(=O)C1=C(c2ccccc2)O/C(=C(/C#N)C(F)(F)F)S1 | 54* | -2 | 97* | 3 | 113*
O=C(Cc1ccccc1)NC(=S)Nc1cccc(C(F)(F)F)c1 | -1 | -1 | 108* | 0 | 102*
Cc1cccc(Oc2cc(NC(=O)Cn3cnc([N+](=O)[O-])n3)cc([N+](=O)[O-])c2)c1 | nt | nt | 103* | 0 | 34
CCOC(=O)c1ccc(NC(=O)c2nc(S(=O)(=O)Cc3ccccc3)ncc2Cl)cc1 | -9 | -9 | nt | 1 | nt
Cc1sc(-c2ccncc2)nc1OC(=O)c1cc(Cl)cc(Cl)c1 | 10 | 21 | 104* | -1 | 63
O=C(Nc1cc(Cl)cc(Cl)c1)c1cccc(OC(F)F)c1 | 4 | 6 | 97* | 1 | 24
O=C(CN1C(=O)c2cccc3cccc1c23)NC1CCCCC1 | 2 | 1 | nt | 0 | nt
COc1cc(CNCc2ccccn2)ccc1OCc1ccc(Cl)cc1Cl | -3 | -2 | 98* | 0 | 106*
CC(C)(C)OC(=O)CNC(=O)c1[nH]cnc1C(=O)Nc1ccc(Cl)cc1 | -1 | -1 | 100* | 0 | 77*
COc1ccc(N2CCN(Cc3csc(C)c3-c3ccc(C)cc3)CC2)cc1 | 2 | -10 | nt | 0 | nt
Cc1sc(-c2ccncc2)nc1OC(=O)c1ccc(Cl)cc1 | -6 | -1 | -3 | 1 | nt
Cc1ccccc1Oc1cc(-n2ncc(Cl)c(Cl)c2=O)ncn1 | nt | nt | 108* | -1 | 119*
CN1C(=O)C(C)(C)c2cc(S(=O)(=O)N3CCN(c4ccc(F)cc4)CC3)ccc21 | 2 | 0 | nt | 0 | nt
SMILES | UPR CHOP act | XBP1 UPR activ | CHOP inh | A1 inh | CHOP inh conf
Cc1ccc(NC(=O)C2CCCN2C(=O)NCc2ccccc2)cc1 (stereo not given) | 2 | -1 | 18 | 1 | nt
CCN(CC)c1nc2c(c(=O)n(C)c(=O)n2C)n1CC(=O)c1ccccc1 | 0 | 3 | 8 | 1 | nt
COC(=O)c1ccc2c(=O)n(NC(=O)C(c3ccccc3)c3ccccc3)c(=S)[nH]c2c1 | 2 | 0 | 102* | 1 | 31
CC(=O)c1sc(NC(=O)COc2ccccc2)nc1C | 4 | 3 | -10 | 0 | nt
Cc1c(C#N)c(NC(=O)c2cccc(Cl)c2)n(Cc2ccccc2)c1C | -3 | -3 | 27 | 0 | nt
COc1ccc(-c2[nH]ncc2/C=C(/C#N)C(=O)NC2CCCCCC2)cc1 | 1 | 3 | 99* | 0 | 82*
CC1CCCC(C)N1C(=O)COC(=O)c1n[nH]c(=O)c2ccccc12 (stereo not given) | 1 | 1 | nt | 0 | nt
CC(C)(C)c1ccc(C(=O)Nc2ccc(CC(=O)O)cc2)o1 | -9 | -5 | 98* | -1 | 92*
Fc1cccc(-c2nnn3c2nc(Cl)c2ccccc23)c1 | nt | nt | 103* | nt | 127*
CC(=O)Cn1ncc(Br)c(Br)c1=O | nt | nt | 105* | nt | 4
Cc1ccc(C(=O)NCCCNC(=O)Cc2ccc(Cl)cc2)cn1 | 0 | 4 | nt | -1 | nt
CCn1cc(Cl)c(C(=O)N2N=C(c3ccc4ccccc4c3)CC2c2ccccc2O)n1 (stereo not given) | 4 | 9 | 97* | 0 | 61
Cc1ccc(C(=O)N/C(=C\c2ccc(Br)cc2)c2nc(=S)[nH][nH]2)cc1 | 0 | -1 | 108* | 1 | 122*
O=C(/C=C/c1cccc(C(F)(F)F)c1)Nc1cccc(C(F)(F)F)c1 | 5 | 6 | 97* | 0 | 100*
CCOc1ccccc1/C=N/NC(=O)c1nnn(-c2nonc2N)c1CN1CCC(C)CC1 | 1 | 2 | nt | 2 | nt
O=C(c1cc(NC(=O)C23CC4CC(CC(C4)C2)C3)cc(NC(=O)C23CC4CC(CC(C4)C2)C3)c1)N1CCCCC1 | 10 | -1 | 71* | 0 | nt
CCN(CC)CCOC(=O)c1ccc(N/C=C(/C#N)c2nc(-c3cccc(OC)c3)cs2)cc1 | 2 | -1 | 105* | 0 | 80*
COC(=O)c1ccc2c(=O)n(CCCCCC(=O)N3CCN(c4ccccc4)CC3)c(=O)[nH]c2c1 | -6 | -4 | 105* | 0 | 113*
O=C(Nc1cc(Cl)ccc1O)c1cc2n(n1)C(C(F)(F)F)CC(c1ccc3c(c1)OCO3)N2 (stereo not given) | -3 | -5 | 105* | -1 | 89*
COc1cc(/C=C2\COC/C(=C\c3cc(OC)c(OC)c(OC)c3)C2=O)cc(OC)c1OC | nt | nt | 106* | nt | 111*
Cc1ccc(-c2nnn3c2nc(Cl)c2ccccc23)cc1 | nt | nt | 56 | nt | nt
CN(CCCC[C@H](CNCc1ccc(-c2ccccc2)cc1)N1C[C@H](c2ccccc2)N(CCc2ccc(Cl)c(Cl)c2)C(=O)C1=O)Cc1ccc(-c2ccccc2)cc1 | nt | nt | 107* | nt | 112*
NC(=O)c1ccccc1NC(=O)COc1ccc2c(c1)OCO2 | 7 | -1 | nt | -5 | nt
CNC(CC(=O)c1ccc([N+](=O)[O-])cc1)C(Cl)(Cl)Cl (stereo not given) | nt | nt | 110* | 3 | -12
CCN(CC)CC(=O)N1c2ccccc2Oc2c(c(=O)n(C)c(=O)n2C)C1c1cccc([N+](=O)[O-])c1 (stereo not given) | 0 | 2 | -1 | 0 | nt
C[C@@H](NCCc1ccc(O)cc1)[C@@H](O)c1ccc(O)cc1 | 0 | 2 | -7 | 0 | nt
